The structures appear in SMILES notation. Converted amounts (≈) assume the structure as drawn.

In general, MIC refers to the smallest concentration in the dilution series that meets the test's criterion for growth inhibition.

The first assay concerns Streptococcus pneumoniae. Put plainly: Antimicrobial activity against Streptococcus pneumoniae RCMB 010010 assessed as absence of turbidity after 24 hrs. Format: functional. Particulars: RCMB 010010, 24 h. In a few lines:
(§1)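 Broth microdilution in Müller–Hinton broth. DMF stocks at 1000 µg/mL were diluted in broth to give twofold serial dilutions over 500–0.007 µg/mL. Bacterial inoculum was about 10^6 CFU/mL in 96-well plates, sealed and incubated at 37 °C for 24 h in a humid chamber. MIC was taken as the lowest concentration with no visible turbidity. DMF and uninoculated-medium controls were included. Only compounds giving zones >10 mm were tested.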
As for `Cc1noc(NS(=O)(=O)c2ccc(NC(=O)/C(C#N)=C/c3ccccc3)cc2)c1C`, the MIC came out at 7.81 µg/mL (≈ 18.5 µM).
With `Cc1noc(NS(=O)(=O)c2ccc(-n3c(S)c(C#N)c(-c4ccco4)c(C#N)c3=O)cc2)c1C`, the MIC came to 0.24 µg/mL (≈ 0.486 µM).

In the next assay the test system is Escherichia coli. Briefly: Antimicrobial activity against Escherichia coli RCMB 010052 assessed as inhibition zone at 5 mg/ml after 24 hrs. Format: functional. Particulars: RCMB 010052, 24 h, read-out: IZ. In a few lines: (§2)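 Agar diffusion on nutrient agar seeded with 10^6 CFU/mL bacteria. Filter-paper disks were loaded with 100 µL of a 5 mg/mL compound solution in DMF, with a DMF-only control. Incubation was 37 °C for 24 h. Inhibition zone in mm (mean ± SD, triplicate plates) was measured beyond the 6 mm diameter.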
`Cc1noc(NS(=O)(=O)c2ccc(NC(=O)/C(C#N)=C/c3ccccc3)cc2)c1C`: the zone of inhibition at 5000 µg/mL is 20.6 mm.
In the case of `Cc1noc(NS(=O)(=O)c2ccc(-n3c(S)c(C#N)c(-c4ccco4)c(C#N)c3=O)cc2)c1C`, the zone of inhibition at 5000 µg/mL is 21.6 mm.

A further assay deals with Klebsiella pneumoniae. Briefly: Antimicrobial activity against Klebsiella pneumoniae RCMB 010093 assessed as absence of turbidity after 24 hrs. Format: functional. Particulars: RCMB 010093, 24 h. Summed up: as §1
Regarding `Cc1noc(NS(=O)(=O)c2ccc(NC(=O)/C(C#N)=C/c3ccccc3)cc2)c1C`, the MIC stood at 0.49 µg/mL (≈ 1.16 µM).
Take `Cc1noc(NS(=O)(=O)c2ccc(-n3c(S)c(C#N)c(-c4ccco4)c(C#N)c3=O)cc2)c1C`: the minimal inhibitory concentration (MIC) was 0.24 µg/mL (≈ 0.486 µM).

The subject of a further assay is Klebsiella pneumoniae. Briefly: Antimicrobial activity against Klebsiella pneumoniae RCMB 010093 assessed as inhibition zone at 5 mg/ml after 24 hrs. Format: functional. Particulars: RCMB 010093, 24 h, read-out: IZ. In a few lines: as §2
For `Cc1noc(NS(=O)(=O)c2ccc(NC(=O)/C(C#N)=C/c3ccccc3)cc2)c1C`, the zone of inhibition at 5000 µg/mL amounted to 21.9 mm.
On the same count and under the same terms, under `Cc1noc(NS(=O)(=O)c2ccc(-n3c(S)c(C#N)c(-c4ccco4)c(C#N)c3=O)cc2)c1C` stands 22.6 mm.

A further assay has as its system Staphylococcus epidermidis. Briefly: Antimicrobial activity against Staphylococcus epidermidis RCMB 010024 assessed as inhibition zone at 5 mg/ml after 24 hrs. Format: functional. Particulars: RCMB 010024, 24 h, read-out: IZ. In a few lines:
as §2
For `Cc1noc(NS(=O)(=O)c2ccc(NC(=O)/C(C#N)=C/c3ccccc3)cc2)c1C`, the zone of inhibition at 5000 µg/mL amounted to 19.1 mm.
The same measure, in the same setting: under `Cc1noc(NS(=O)(=O)c2ccc(-n3c(S)c(C#N)c(-c4ccco4)c(C#N)c3=O)cc2)c1C` stands 21.4 mm.

Another assay concerns Aspergillus fumigatus. Put plainly: Antifungal activity against Aspergillus fumigatus RCMB 02568 assessed as inhibition zone at 5 mg/ml after 48 hrs. Format: functional. Particulars: RCMB 02568, 48 h, read-out: IZ. In a few lines: (§3)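 Disk diffusion on nutrient agar seeded with 10^4 CFU/mL fungus. Sterile filter-paper disks carried 100 µL of a 5 mg/mL DMF solution, and DMF alone served as control. Plates were incubated at 25 °C for 48 h. Mean inhibition zone in mm ± SD was read beyond the 6 mm diameter, in triplicate.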
As for `Cc1noc(NS(=O)(=O)c2ccc(NC(=O)/C(C#N)=C/c3ccccc3)cc2)c1C`, the zone of inhibition at 5000 µg/mL was 17.1 mm.
For `Cc1noc(NS(=O)(=O)c2ccc(-n3c(S)c(C#N)c(-c4ccco4)c(C#N)c3=O)cc2)c1C`, the zone of inhibition at 5000 µg/mL came to 22 mm.

Another assay concerns Geotrichum candidum. Briefly: Antifungal activity against Geotrichum candidum RCMB 05097 assessed as absence of turbidity after 48 hrs. Format: functional. Particulars: RCMB 05097, 48 h. Summed up:
(§4)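 Broth microdilution in Sabouraud liquid medium. DMF stocks at 1000 µg/mL were diluted in broth to give twofold serial dilutions over 500–0.007 µg/mL. Fungal inoculum was about 10^4 CFU/mL in 96-well plates, sealed and incubated at 25 °C for 48 h in a humid chamber. MIC was taken as the lowest concentration with no visible turbidity. DMF and uninoculated-medium controls were included.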
On to `Cc1noc(NS(=O)(=O)c2ccc(NC(=O)/C(C#N)=C/c3ccccc3)cc2)c1C`, for which the MIC is 0.98 µg/mL (≈ 2.32 µM).
Regarding `Cc1noc(NS(=O)(=O)c2ccc(-n3c(S)c(C#N)c(-c4ccco4)c(C#N)c3=O)cc2)c1C`, the MIC stood at 0.12 µg/mL (≈ 0.243 µM).

The test system of the next assay is Streptococcus pneumoniae. Put plainly: Antimicrobial activity against Streptococcus pneumoniae RCMB 010010 assessed as inhibition zone at 5 mg/ml after 24 hrs. Format: functional. Particulars: RCMB 010010, 24 h, read-out: IZ. In a few lines:
as §2
In the case of `Cc1noc(NS(=O)(=O)c2ccc(NC(=O)/C(C#N)=C/c3ccccc3)cc2)c1C`, the zone of inhibition at 5000 µg/mL was 18.4 mm.
`Cc1noc(NS(=O)(=O)c2ccc(-n3c(S)c(C#N)c(-c4ccco4)c(C#N)c3=O)cc2)c1C`: the zone of inhibition at 5000 µg/mL is 22.6 mm.

The next assay concerns Geotrichum candidum. Put plainly: Antifungal activity against Geotrichum candidum RCMB 05097 assessed as inhibition zone at 5 mg/ml after 48 hrs. Format: functional. Particulars: RCMB 05097, 48 h, read-out: IZ. In a few lines:
as §3
Turning to `Cc1noc(NS(=O)(=O)c2ccc(NC(=O)/C(C#N)=C/c3ccccc3)cc2)c1C`, the zone of inhibition at 5000 µg/mL is 20.9 mm.
On the same count and under the same terms, under `Cc1noc(NS(=O)(=O)c2ccc(-n3c(S)c(C#N)c(-c4ccco4)c(C#N)c3=O)cc2)c1C` stands 24.3 mm.

In the next assay the test system is Staphylococcus epidermidis. Briefly: Antimicrobial activity against Staphylococcus epidermidis RCMB 010024 assessed as absence of turbidity after 24 hrs. Format: functional. Particulars: RCMB 010024, 24 h. Summed up:
as §1
With `Cc1noc(NS(=O)(=O)c2ccc(NC(=O)/C(C#N)=C/c3ccccc3)cc2)c1C`, the MIC stood at 3.9 µg/mL (≈ 9.23 µM).
For the compound `Cc1noc(NS(=O)(=O)c2ccc(-n3c(S)c(C#N)c(-c4ccco4)c(C#N)c3=O)cc2)c1C`, the minimum inhibitory concentration (MIC) stood at 0.98 µg/mL (≈ 1.99 µM).

The subject of another assay is Proteus vulgaris. Briefly: Antimicrobial activity against Proteus vulgaris RCMB 010085 assessed as inhibition zone at 5 mg/ml after 24 hrs. Format: functional. Particulars: RCMB 010085, 24 h, read-out: IZ. Summed up:
as §2
For `Cc1noc(NS(=O)(=O)c2ccc(NC(=O)/C(C#N)=C/c3ccccc3)cc2)c1C`, the zone of inhibition at 5000 µg/mL was determined as 18 mm.
With `Cc1noc(NS(=O)(=O)c2ccc(-n3c(S)c(C#N)c(-c4ccco4)c(C#N)c3=O)cc2)c1C`, the zone of inhibition at 5000 µg/mL is 18.3 mm.

In another assay the test system is Bacillus subtilis. Put plainly: Antimicrobial activity against Bacillis subtilis RCMB 010067 assessed as inhibition zone at 5 mg/ml after 24 hrs. Format: functional. Particulars: RCMB 010067, 24 h, read-out: IZ. Summed up:
as §2
For `Cc1noc(NS(=O)(=O)c2ccc(NC(=O)/C(C#N)=C/c3ccccc3)cc2)c1C`, the zone of inhibition at 5000 µg/mL was 20.3 mm.
`Cc1noc(NS(=O)(=O)c2ccc(-n3c(S)c(C#N)c(-c4ccco4)c(C#N)c3=O)cc2)c1C`: the zone of inhibition at 5000 µg/mL is 23.6 mm.

For a further assay, the system named is Syncephalastrum racemosum. Briefly: Antifungal activity against Syncephalastrum racemosum RCMB 05922 assessed as absence of turbidity after 48 hrs. Particulars: RCMB 05922, 48 h. Format: functional.
On to `Cc1noc(NS(=O)(=O)c2ccc(NC(=O)/C(C#N)=C/c3ccccc3)cc2)c1C`, for which the MIC was determined as 7.81 µg/mL (≈ 18.5 µM).
Consider `Cc1noc(NS(=O)(=O)c2ccc(-n3c(S)c(C#N)c(-c4ccco4)c(C#N)c3=O)cc2)c1C`, for which the minimal inhibitory concentration (MIC) amounted to 0.98 µg/mL (≈ 1.99 µM).

Another assay deals with Escherichia coli. Briefly: Antimicrobial activity against Escherichia coli RCMB 010052 assessed as absence of turbidity after 24 hrs. Format: functional. Particulars: RCMB 010052, 24 h. Summed up:
as §1
For `Cc1noc(NS(=O)(=O)c2ccc(NC(=O)/C(C#N)=C/c3ccccc3)cc2)c1C`, the MIC amounted to 1.95 µg/mL (≈ 4.62 µM).
For `Cc1noc(NS(=O)(=O)c2ccc(-n3c(S)c(C#N)c(-c4ccco4)c(C#N)c3=O)cc2)c1C`, the MIC came to 0.98 µg/mL (≈ 1.99 µM).

A further assay relates to Syncephalastrum racemosum. Put plainly: Antifungal activity against Syncephalastrum racemosum RCMB 05922 assessed as inhibition zone at 5 mg/ml after 48 hrs. Format: functional. Particulars: RCMB 05922, 48 h, read-out: IZ.
Turning to `Cc1noc(NS(=O)(=O)c2ccc(NC(=O)/C(C#N)=C/c3ccccc3)cc2)c1C`, the zone of inhibition at 5000 µg/mL was determined as 18.8 mm.
On to `Cc1noc(NS(=O)(=O)c2ccc(-n3c(S)c(C#N)c(-c4ccco4)c(C#N)c3=O)cc2)c1C`, for which the zone of inhibition at 5000 µg/mL stood at 20.6 mm.

The test system of a further assay is Bacillus subtilis. Put plainly: Antimicrobial activity against Bacillis subtilis RCMB 010067 assessed as absence of turbidity after 24 hrs. Format: functional. Particulars: RCMB 010067, 24 h. In a few lines:
as §1
For the compound `Cc1noc(NS(=O)(=O)c2ccc(NC(=O)/C(C#N)=C/c3ccccc3)cc2)c1C`, the minimal inhibitory concentration (MIC) stood at 1.95 µg/mL (≈ 4.62 µM).
Consider `Cc1noc(NS(=O)(=O)c2ccc(-n3c(S)c(C#N)c(-c4ccco4)c(C#N)c3=O)cc2)c1C`, for which the MIC was determined as 0.12 µg/mL (≈ 0.243 µM).

Another assay deals with Aspergillus fumigatus. Briefly: Antifungal activity against Aspergillus fumigatus RCMB 02568 assessed as absence of turbidity after 48 hrs. Format: functional. Particulars: RCMB 02568, 48 h. In a few lines:
as §4
Turning to `Cc1noc(NS(=O)(=O)c2ccc(NC(=O)/C(C#N)=C/c3ccccc3)cc2)c1C`, the minimum inhibitory concentration (MIC) stood at 15.6 µg/mL (≈ 37 µM).
Consider `Cc1noc(NS(=O)(=O)c2ccc(-n3c(S)c(C#N)c(-c4ccco4)c(C#N)c3=O)cc2)c1C`, for which the MIC was 0.49 µg/mL (≈ 0.993 µM).

For another assay, the system named is Proteus vulgaris. Briefly: Antimicrobial activity against Proteus vulgaris RCMB 010085 assessed as absence of turbidity after 24 hrs. Format: functional. Particulars: RCMB 010085, 24 h. Summed up: as §1
As for `Cc1noc(NS(=O)(=O)c2ccc(NC(=O)/C(C#N)=C/c3ccccc3)cc2)c1C`, the MIC was 7.81 µg/mL (≈ 18.5 µM).
Turning to `Cc1noc(NS(=O)(=O)c2ccc(-n3c(S)c(C#N)c(-c4ccco4)c(C#N)c3=O)cc2)c1C`, the MIC amounted to 7.81 µg/mL (≈ 15.8 µM).

The values above are taken from ChEMBL document CHEMBL3351454, “Design, synthesis, antimicrobial evaluation and molecular docking studies of some new thiophene, pyrazole and pyridone derivatives bearing sulfisoxazole moiety” (2014).
